In ChEMBL document CHEMBL3414420, “Synthesis of xanthohumol analogues and discovery of potent thioredoxin reductase inhibitor as potential anticancer agent” (J Med Chem, 2015) one finds IC50 and inhibition data, which are given here for 41 compounds.

Molecules are shown by their SMILES. pIC50: −log10 of the molar value. The source made the active and inactive calls. No cut-off for these calls is given here.

The nature of experiment [1]: Cytotoxicity against human […] cells assessed as inhibition of cell proliferation after 72 hrs by MTT assay. Format: functional, cell-based. An outline of the steps: (§1)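 Cells, 5×10^3 per well, exposed in triplicate at 37 °C; DMSO-only wells as controls (0.1% v/v DMSO in all cell work). After 68 h, MTT (5 mg/mL stock) was added for a further 4 h. Overnight solubilisation at 37 °C in 10% SDS/5% isobutanol/0.1% HCl, then A570 read.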

The subject of another experiment is HepG2. The experiment is described as follows: Cytotoxicity against human HepG2 cells assessed as inhibition of cell proliferation after 72 hrs by MTT assay. Format: functional, cell-based. As to conditions: HepG2, 72 h. The essentials:
as §1
Background: Formazan colour is commonly taken as a measure of viable cells.

The target of experiment [2] is Thioredoxin reductase 1 (Rattus norvegicus) (UniProt O89049). The experiment is described as follows: In vitro inhibition of NADPH-reduced TrxR (unknown origin) after 2 hrs incubation by microplate reader.
For another experiment, the system named is A549. Kind of experiment: Cytotoxicity against human A549 cells assessed as inhibition of cell proliferation after 72 hrs by MTT assay. In kind it is functional, cell-based. The conditions noted are these: A549, 72 h. The essentials:
as §1

The nature of experiment [3]: Cytotoxicity against human HL60 cells assessed as inhibition of cell proliferation after 72 hrs by MTT assay. In kind it is functional, cell-based. The conditions noted are these: HL-60, 72 h. The essentials:
as §1

For a further experiment, the system named is HeLa. The experiment is described as follows: Cytotoxicity against human HeLa cells assessed as inhibition of cell proliferation after 72 hrs by MTT assay. In kind it is functional, cell-based. An outline of the steps:
as §1

A short description of experiment [4]: In vitro inhibition of TrxR U498C mutant (unknown origin) up to 40 uM after 2 hrs incubation by microplate reader.
The target of experiment [5] is T1, Thioredoxin reductase (Homo sapiens, UniProt Q16881+Q9NNW7+Q86VQ6). Kind of experiment: Inhibition of TrxR in human HeLa cells by Trx-mediated insulin reduction assay.
Experiment [6] concerns the target T1, Thioredoxin reductase. The experiment is described as follows: Inhibition of TrxR in human HeLa cells after 48 hrs by end point reduction assay. Format: cell-based. The essentials: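 HeLa cells treated 48 h, lysed in RIPA buffer and protein measured by Bradford. Lysate (20 μg) incubated 30 min at 37 °C with 0.3 mM insulin, 660 μM NADPH and 15 μM E. coli Trx (pH 7.6). Stopped with DTNB in 6 M guanidine-HCl; A412 minus Trx-free blank, as % of DMSO control.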

The target of experiment [7] is T1, Thioredoxin reductase. The experiment is described as follows: Inhibition of TrxR in human HeLa cells after 48 hrs by TRFS-green based fluorescence microscopy. In kind it is cell-based. An outline of the steps:
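Live HeLa cells exposed to compound for 44 h, then to TRFS-green (10 μM) for a further 4 h. Green fluorescence, which tracks cellular TrxR activity, imaged alongside phase contrast.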

Thioredoxin reductase 1 (Rattus norvegicus), sequence (O89049 whole entry, looked up): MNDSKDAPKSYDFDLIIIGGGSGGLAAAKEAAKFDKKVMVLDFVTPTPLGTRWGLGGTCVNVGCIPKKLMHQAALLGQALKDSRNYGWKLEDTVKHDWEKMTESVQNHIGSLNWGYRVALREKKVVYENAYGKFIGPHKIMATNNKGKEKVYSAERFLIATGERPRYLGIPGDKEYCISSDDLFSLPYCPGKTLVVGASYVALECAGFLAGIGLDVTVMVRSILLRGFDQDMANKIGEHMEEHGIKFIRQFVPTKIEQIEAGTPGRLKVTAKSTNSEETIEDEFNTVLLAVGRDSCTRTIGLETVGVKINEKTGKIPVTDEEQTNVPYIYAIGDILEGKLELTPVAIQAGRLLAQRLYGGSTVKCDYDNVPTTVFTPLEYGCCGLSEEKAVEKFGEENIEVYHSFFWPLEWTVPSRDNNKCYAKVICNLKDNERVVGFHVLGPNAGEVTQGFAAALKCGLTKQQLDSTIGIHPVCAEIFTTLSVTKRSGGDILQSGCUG

Regarding `COc1cc(OC)c(C(=O)/C=C/c2ccc(C(F)(F)F)cc2)c(OC)c1`, the pIC50 (as a rule, the IC50 on a negative log10 scale, so that one unit is a factor of ten) was 4.80 in [1]; 5.01 in the experiment with HepG2; 4.85 in the experiment with A549; 5.19 in experiment [3]; 5.29 in the experiment on HeLa. For the same compound, the inhibition result in [2] is “Active”.
Consider `COc1ccc(/C=C/C(=O)c2c(OC)cc(O)c(CC=C(C)C)c2O)c(OC)c1OC`, for which the pIC50 is 4.83 with HepG2, 4.74 with A549 and < 4.30 in the experiment on HeLa.
The matching figures for `COc1cc(OC)c(C(=O)/C=C/c2cc(OC)c(OC)c(OC)c2)c(OC)c1`: 4.78, 4.65 and 5.00.
For `COc1cc(OC)c(C(=O)/C=C/c2cccc([N+](=O)[O-])c2)c(OC)c1`, in experiment [4], the inhibition entry is “inactive”. Besides, the IC50 – broadly, the midpoint of a concentration-inhibition curve – against Thioredoxin reductase [5] was found to be 3.5 µM; in experiment [2], 12.8 µM. Further, the inhibition result on Thioredoxin reductase [6] and at Thioredoxin reductase [7] was “Dose-dependent effect” each time.
On to `COc1cc(OC)c(C(=O)/C=C/c2ccc(O)c(O)c2)c(OC)c1`, for which the pIC50 is 4.56 in the experiment with HepG2, 5.09 with A549 and 4.80 in the experiment with HeLa.
For the compound `COc1cc(O)cc(O)c1C(=O)/C=C/c1cccc([N+](=O)[O-])c1`, the pIC50 in [1] was 4.70; in the experiment on HepG2, 4.79; in the experiment with A549, 4.43; in [3], 5.23; with HeLa, 4.81. Besides, the inhibition result in experiment [2] is “Active”.
In the case of `COc1cc(OC)c(C(=O)/C=C/c2ccc(OC)c(OC)c2OC)c(OC)c1`, the results for the pIC50 in the experiment with HepG2, with A549 and in the experiment with HeLa were < 4.30, 4.35 and < 4.30, respectively.
`COc1cc(/C=C/C(=O)c2c(OC)cc(OC)cc2OC)cc(OC)c1`: the pIC50 in the experiment with HepG2 was 5.05; in the experiment with A549, 5.00; with HeLa it was 5.04.
Take `COc1cc(/C=C/C(=O)c2c(OC)cc(O)c(CC=C(C)C)c2O)cc(OC)c1OC`: the pIC50 in the experiment on HepG2, with A549 and in the experiment on HeLa was < 4.30 each time.
For the compound `COc1cc(/C=C/C(=O)c2c(O)cc(O)cc2OC)cc(OC)c1OC`, the pIC50 in the experiment on HepG2 was 4.69; in the experiment with A549 it was 4.55; in the experiment on HeLa, 4.72.
Turning to `COc1cc(O)c(CC=C(C)C)c(O)c1C(=O)/C=C/c1ccc(Cl)cc1`, the pIC50 with HepG2 was 5.00; in the experiment with A549, 4.93; in the experiment on HeLa, 4.78.
In the case of `COc1cc(O)c(CC=C(C)C)c(O)c1C(=O)/C=C/c1ccc(C(F)(F)F)cc1`, the pIC50 in experiment [1] is 4.97; with HepG2 it was 5.19; in the experiment with A549, 4.95; in [3], 5.28; in the experiment on HeLa it was 5.17. In addition, the inhibition entry in [2] is “Active”.
Take `COc1ccc(/C=C/C(=O)c2c(O)cc(O)cc2OC)cc1`: the results for the pIC50 with HepG2, in the experiment with A549 and in the experiment on HeLa were 4.74, < 4.30 and 4.32, respectively.
Turning to `COc1ccc(/C=C/C(=O)c2c(O)cc(O)cc2OC)cc1OC`, the pIC50 in the experiment with HepG2 is 4.73; with A549, < 4.30; in the experiment with HeLa, 4.31.
Turning to `COc1ccccc1/C=C/C(=O)c1c(OC)cc(O)c(CC=C(C)C)c1O`, the pIC50 is 4.84 in the experiment with HepG2, 4.90 in the experiment with A549 and 4.71 in the experiment on HeLa.
For the compound `COc1cc(OC)c(C(=O)/C=C/c2ccc(C)cc2)c(OC)c1`, the pIC50 was 4.74 in the experiment with HepG2, 4.82 in the experiment on A549 and 4.77 with HeLa.
For `COc1cc(O)c(CC=C(C)C)c(O)c1C(=O)/C=C/c1ccc(O)c(O)c1`, the pIC50 in the experiment on HepG2 is 4.82; in the experiment with A549, 4.79; in the experiment on HeLa, 4.42.
The corresponding values for `COc1ccccc1/C=C/C(=O)c1c(O)cc(O)cc1OC` are 4.82, 4.32 and 4.36.
For the compound `COc1cc(O)cc(O)c1C(=O)/C=C/c1ccc(O)c(O)c1`, the figures for the pIC50 with HepG2, with A549 and in the experiment with HeLa were 4.54, 4.93 and 4.67, respectively.
On to `COc1cc(O)cc(O)c1C(=O)/C=C/c1ccc(O)cc1` [HELICHRYSETIN], for which the pIC50 is 4.40 in the experiment on HepG2, < 4.30 in the experiment with A549 and 4.32 in the experiment on HeLa.
In the case of `COc1cc(O)c(CC=C(C)C)c(O)c1C(=O)/C=C/c1cccc([N+](=O)[O-])c1`, the pIC50 is 4.78 with HepG2, 4.82 with A549 and 4.78 with HeLa.
Consider `COc1cc(OC)c(C(=O)/C=C/c2ccccc2OC)c(OC)c1`, for which the figures for the pIC50 in the experiment on HepG2, in the experiment with A549 and in the experiment with HeLa were 4.79, 4.70 and 4.71, respectively.
The matching figures for `COc1cc(/C=C/C(=O)c2c(O)cc(O)cc2OC)cc(OC)c1`: 4.75, 4.47 and 4.88.
As for `COc1cc(OC)c(C(=O)/C=C/c2cc(OC)c(OC)cc2OC)c(OC)c1`, the pIC50 in the experiment with HepG2 was 4.62; in the experiment with A549, 4.35; with HeLa, 4.39.
With `COc1cc(O)cc(O)c1C(=O)/C=C/c1ccc(C)cc1`, the pIC50 in the experiment with HepG2, with A549 and in the experiment on HeLa was < 4.30 in each case.
Turning to `COc1cc(O)cc(O)c1C(=O)/C=C/c1ccc(C(F)(F)F)cc1`, the negative-log IC50 (pIC50) in the experiment with HepG2 was 4.85; in the experiment with A549 it was 4.81; in the experiment on HeLa, 5.02.
Consider `COc1cc(OC)c(OC)cc1/C=C/C(=O)c1c(O)cc(O)cc1OC`, for which the pIC50 in the experiment on HepG2 was 4.73; in the experiment on A549, 4.47; in the experiment on HeLa, 4.42.
As to `COc1cc(OC)c(C(=O)/C=C/c2ccc(N)cc2)c(OC)c1`, the pIC50 in the experiment with HepG2 was 4.34; with A549, < 4.30; in the experiment with HeLa, < 4.30.
As to `COc1cc(/C=C/C(=O)c2c(O)cc(O)cc2OC)ccc1O`, the pIC50 in the experiment with HepG2, in the experiment on A549 and in the experiment with HeLa was < 4.30 in each case.
For the compound `COc1cc(OC)c(C(=O)/C=C/c2ccc(Cl)cc2)c(OC)c1`, the inhibition result in experiment [2] is “Active”.
As to `COc1ccc(/C=C/C(=O)c2c(OC)cc(O)c(CC=C(C)C)c2O)cc1OC`, the negative-log IC50 (pIC50) was 4.86 in the experiment with HepG2, 4.80 with A549 and 4.56 with HeLa.
`COc1ccc(/C=C/C(=O)c2c(OC)cc(O)c(CC=C(C)C)c2O)cc1`: the values for the pIC50 in the experiment on HepG2, in the experiment on A549 and in the experiment on HeLa were 4.49, 4.42 and < 4.30, respectively.
Take `COc1cc(O)c(CC=C(C)C)c(O)c1C(=O)/C=C/c1ccc([N+](=O)[O-])cc1`: the values for the negative logarithm of the IC50 (pIC50) with HepG2, with A549 and in the experiment with HeLa were 4.91, 4.51 and 4.53, respectively.
The matching figures for `COc1cc(O)cc(O)c1C(=O)/C=C/c1ccc(Cl)cc1`: 4.91, 4.74 and 4.77.
`COc1cc(O)c(CC=C(C)C)c(O)c1C(=O)/C=C/c1ccc(O)cc1` [XANTHOHUMOL]: on Thioredoxin reductase [5], the IC50 was > 40 µM. The figures for the pIC50 in the experiment with HepG2, in the experiment with A549 and with HeLa were 4.46, 4.52 and 4.39, respectively.
Turning to `COc1cc(OC)c(C(=O)/C=C/c2ccc(O)c(OC)c2)c(OC)c1`, the pIC50 in the experiment with HepG2 is 4.77; in the experiment with A549, 4.36; in the experiment with HeLa it was 4.35.
For the compound `COc1cc(OC)c(OC)cc1/C=C/C(=O)c1c(OC)cc(O)c(CC=C(C)C)c1O`, the pIC50 is < 4.30 in the experiment on HepG2, 4.84 in the experiment with A549 and < 4.30 in the experiment on HeLa.
For the compound `COc1cc(OC)c(C(=O)/C=C/c2ccc(OC)c(OC)c2)c(OC)c1`, the values for the pIC50 in the experiment with HepG2, with A549 and in the experiment on HeLa were 4.94, 4.41 and 4.74, respectively.
Regarding `COc1cc(OC)c(C(=O)/C=C/c2ccc(O)cc2)c(OC)c1`, the pIC50 was 4.43 with HepG2, 4.31 in the experiment with A549 and 4.39 with HeLa.
The corresponding values for `COc1cc(O)cc(O)c1C(=O)/C=C/c1ccc([N+](=O)[O-])cc1` are 4.39, < 4.30 and < 4.30.
For the compound `COc1cc(/C=C/C(=O)c2c(OC)cc(O)c(CC=C(C)C)c2O)ccc1O`, the figures for the pIC50 in the experiment on HepG2, in the experiment on A549 and with HeLa were 4.66, 4.93 and 4.47, respectively.
